In ChEMBL document CHEMBL4038284, “Synthesis of novel quinoline-based 4,5-dihydro-1H-pyrazoles as potential anticancer, antifungal, antibacterial and antiprotozoal agents” (Eur J Med Chem, 2017):
In brackets after ≈: the same amount, converted by molar mass. Activity calls are given as the source filed them. The calls are words filed in the database; no cut-off is given here.

What was measured:
SK-OV-3 = test: Growth inhibition of human SKOV3 cells at 10 uM incubated for 48 hrs by sulforhodamine B assay; assay type: functional, cell-based
Outline: (§1)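 NCI-60 single-dose screen at 10 µM for 48 h. Cells were grown in RPMI-1640 with 5% FBS and 2 mM L-glutamine and preincubated 24 h before compound. Time-zero plates were TCA-fixed at compound addition. After exposure, cells were TCA-fixed, stained with SRB and read at 515 nm. Percentage growth was calculated against time-zero and untreated-control absorbances.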

NCI-H23 = test: Growth inhibition of human NCI-H23 cells at 10 uM incubated for 48 hrs by sulforhodamine B assay; assay type: functional, cell-based
Outline: (§2)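 NCI 60-line panel, single 10 μM dose. Cells were grown in RPMI-1640 with 5% FBS and 2 mM L-glutamine and pre-incubated 24 h before compound addition (DMSO stock). Exposure was 48 h at 37 °C, 5% CO2. Cells were fixed with cold TCA (10% final), stained with 0.4% SRB, bound dye dissolved in 10 mM Tris base, A515 read. Growth was taken relative to time-zero and untreated control plates.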

UACC-62 = test: Growth inhibition of human UACC62 cells at 10 uM incubated for 48 hrs by sulforhodamine B assay; assay type: functional, cell-based; outline: as §1
Cryptococcus neoformans [1] = test: Antifungal activity against Cryptococcus neoformans ATCC 32264 incubated for 48 hrs under dark condition by broth microdilution method; assay type: functional; conditions: ATCC 32264, 48 h
Outline: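 CLSI M27-A3 broth microdilution in RPMI-1640, DMSO ≤1%, compounds at 250-0.98 µg/mL final. Inoculum 1-5 × 10^3 CFU/mL. Incubated 48 h at 30 °C in a moist dark chamber, read at OD405. MIC80 and MIC50 taken from % inhibition dose-response curves (mean ± SEM, triplicate). Amphotericin B was the positive control.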

Trypanosoma cruzi = test: Antitrypanosomal activity against Trypanosoma cruzi Tulahuen intracellular amastigote harboring LacZ infected in human U937 cells after 72 hrs by CPRG/Nonidet reagent based spectrophotometric method; assay type: functional, cell-based; conditions: U-937, 72 h
Outline: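 U-937 cells at 2.5 × 10^5 cells/mL in RPMI-1640 with 10% serum and 0.1 µg/mL PMA were infected with β-galactosidase-transfected Tulahuen epimastigotes at 5 parasites per cell. Infected cells were exposed to 50, 12.5, 3.125 and 0.78 µg/mL for 72 h. CPRG (100 uM) and 0.1% Nonidet P-40 were added for 3 h, read at 570 nm. EC50 by Probit. Triplicate, at least two experiments; benznidazole as reference.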

MOLT-4 = test: Growth inhibition of human MOLT4 cells at 10 uM incubated for 48 hrs by sulforhodamine B assay; assay type: functional, cell-based; outline: as §2
Escherichia coli = test: Antibacterial activity against Escherichia coli ATCC 25922 after 24 hrs by resazurin dye based microdilution assay; assay type: functional; conditions: ATCC 25922, 24 h
Outline: (§3)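 MIC taken as the lowest concentration giving visible inhibition and/or by resazurin (1 mg/mL). Gentamicin was the control. Run in duplicate, repeated at least three times.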

IGROV-1 = test: Growth inhibition of human IGROV1 cells at 10 uM incubated for 48 hrs by sulforhodamine B assay; assay type: functional, cell-based; outline: as §2
HOP-92 = test: Growth inhibition of human HOP92 cells at 10 uM incubated for 48 hrs by sulforhodamine B assay; assay type: functional, cell-based; outline: as §2
OVCAR-3 = test: Growth inhibition of human OVCAR3 cells at 10 uM incubated for 48 hrs by sulforhodamine B assay; assay type: functional, cell-based; outline: as §2
T47D = test: Growth inhibition of human T47D cells at 10 uM incubated for 48 hrs by sulforhodamine B assay; assay type: functional, cell-based; outline: as §1
SK-MEL-28 = test: Growth inhibition of human SK-MEL-28 cells at 10 uM incubated for 48 hrs by sulforhodamine B assay; assay type: functional, cell-based; outline: as §1
K562 = test: Growth inhibition of human K562 cells at 10 uM incubated for 48 hrs by sulforhodamine B assay; assay type: functional, cell-based; outline: as §2
NCI-H522 = test: Growth inhibition of human NCI-H522 cells at 10 uM incubated for 48 hrs by sulforhodamine B assay; assay type: functional, cell-based; outline: as §2
Pseudomonas aeruginosa = test: Antibacterial activity against Pseudomonas aeruginosa ATCC 27853 after 24 hrs by resazurin dye based microdilution assay; assay type: functional; conditions: ATCC 27853, 24 h; outline: as §3
Cryptococcus neoformans [2] = test: Growth inhibition of Cryptococcus neoformans ATCC 32264 at 250 ug/ml incubated for 48 hrs under dark condition by broth microdilution method relative to control; assay type: functional; conditions: ATCC 32264, 48 h, read-out: GI
Outline: (§4)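 CLSI M27-A3 broth microdilution in RPMI-1640, DMSO ≤1%. Inoculum 1-5 × 10^3 CFU/mL. Incubated 48 h at 30 °C, dark. % inhibition = 100 − (OD405 test − sterility control)/(OD405 growth control − sterility control), with growth and sterility control wells. Triplicate.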

HCT-116 = test: Growth inhibition of human HCT116 cells at 10 uM incubated for 48 hrs by sulforhodamine B assay; assay type: functional, cell-based
Outline: (§5)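 NCI 60-cell-line screen at a single 10 µM dose. Cells in RPMI-1640 with 5% FBS and 2 mM L-glutamine, pre-incubated 24 h, then treated for 48 h at 37 °C. TCA fixation, sulforhodamine B staining, absorbance at 515 nm. Percentage growth calculated against time-zero and untreated controls.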

SF-268 = test: Growth inhibition of human SF268 cells at 10 uM incubated for 48 hrs by sulforhodamine B assay; assay type: functional, cell-based; outline: as §2
A549 = test: Growth inhibition of human A549/ATCC cells at 10 uM incubated for 48 hrs by sulforhodamine B assay; assay type: functional, cell-based; outline: as §5
HL-60(TB) = test: Growth inhibition of human HL-60(TB) cells at 10 uM incubated for 48 hrs by sulforhodamine B assay; assay type: functional, cell-based
Outline: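 NCI 60-line single-dose screen at 10 μM, 48 h. Cells in RPMI-1640 with 5% FBS and 2 mM L-glutamine at 37 °C, 5% CO2. Growth measured by TCA fixation and SRB staining (515 nm), relative to time-zero and untreated control wells.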

Hs-578T = test: Growth inhibition of human Hs578T cells at 10 uM incubated for 48 hrs by sulforhodamine B assay; assay type: functional, cell-based; outline: as §2
NCI-H322M = test: Growth inhibition of human NCI-H322M cells at 10 uM incubated for 48 hrs by sulforhodamine B assay; assay type: functional, cell-based; outline: as §2
MDA-MB-231 = test: Growth inhibition of human MDA-MB-231 cells at 10 uM incubated for 48 hrs by sulforhodamine B assay; assay type: functional, cell-based; outline: as §2
OVCAR-4 = test: Growth inhibition of human OVCAR4 cells at 10 uM incubated for 48 hrs by sulforhodamine B assay; assay type: functional, cell-based; outline: as §2
CAKI-1 = test: Growth inhibition of human Caki1 cells at 10 uM incubated for 48 hrs by sulforhodamine B assay; assay type: functional, cell-based; outline: as §5
Candida albicans = test: Growth inhibition of Candida albicans ATCC 10231 at 15.62 ug/ml incubated for 48 hrs under dark condition by broth microdilution method relative to control; assay type: functional; conditions: ATCC 10231, 48 h, read-out: GI; outline: as §4
NCI-H226 = test: Growth inhibition of human NCI-H226 cells at 10 uM incubated for 48 hrs by sulforhodamine B assay; assay type: functional, cell-based; outline: as §2
MDA-MB-435 = test: Growth inhibition of human MDA-MB-435 cells at 10 uM incubated for 48 hrs by sulforhodamine B assay; assay type: functional, cell-based; outline: as §2

Row | Compound | growth inhibition (GI) (SK-OV-3) | growth inhibition (GI) (NCI-H23) | growth inhibition (GI) (UACC-62) | MIC50 (Cryptococcus neoformans [1]) | MIC80 (Cryptococcus neoformans [1]) | EC50 (Trypanosoma cruzi) | growth inhibition (GI) (MOLT-4) | MIC (Escherichia coli) | growth inhibition (GI) (IGROV-1) | growth inhibition (GI) (HOP-92) | growth inhibition (GI) (OVCAR-3) | growth inhibition (GI) (T47D) | growth inhibition (GI) (SK-MEL-28) | growth inhibition (GI) (K562) | growth inhibition (GI) (NCI-H522) | MIC (Pseudomonas aeruginosa) | inhibition of growth at 250 µg/mL (Cryptococcus neoformans [2]) | growth inhibition (GI) (HCT-116) | growth inhibition (GI) (SF-268) | growth inhibition (GI) (A549) | other results
1 | Clc1ccc(C2=NN(c3ccc(Cl)cc3)C(c3cccc(Nc4ccnc5cc(Cl)ccc45)c3)C2)cc1 (configuration not stated) | inactive | inactive | inactive | 250 µg/mL (≈ 460 µM) | ≥ 250 µg/mL | 55.8 µg/mL (≈ 103 µM) | inactive | > 1000 µg/mL | inactive | inactive | inactive | inactive | inactive | inactive | inactive | > 1000 µg/mL | 53% | inactive | inactive | inactive | growth inhibition (GI) (HL-60(TB)): inactive; growth inhibition (GI) (Hs-578T): inactive; growth inhibition (GI) (NCI-H322M): inactive; growth inhibition (GI) (MDA-MB-231): inactive; growth inhibition (GI) (OVCAR-4): inactive; growth inhibition (GI) (CAKI-1): inactive; inhibition of growth at 15.62 µg/mL (Candida albicans): 6.09%; growth inhibition (GI) (NCI-H226): inactive; growth inhibition (GI) (MDA-MB-435): inactive
2 | COc1ccc(C2=NN(c3ccccc3)C(c3cccc(Nc4ccnc5cc(Cl)ccc45)c3)C2)cc1 (configuration not stated) | inactive | inactive | inactive | ≥ 250 µg/mL | ≥ 250 µg/mL | 86.8 µg/mL (≈ 172 µM) | inactive | > 1000 µg/mL | inactive | inactive | inactive | inactive | inactive | inactive | inactive | > 1000 µg/mL | 32.2% | inactive | inactive | inactive | growth inhibition (GI) (HL-60(TB)): inactive; growth inhibition (GI) (Hs-578T): inactive; growth inhibition (GI) (NCI-H322M): inactive; growth inhibition (GI) (MDA-MB-231): inactive; growth inhibition (GI) (OVCAR-4): inactive; growth inhibition (GI) (CAKI-1): inactive; inhibition of growth at 15.62 µg/mL (Candida albicans): 8.21%; growth inhibition (GI) (NCI-H226): inactive; growth inhibition (GI) (MDA-MB-435): inactive
3 | COc1cc(C2=NN(c3ccc(Cl)cc3)C(c3cccc(Nc4ccnc5cc(Cl)ccc45)c3)C2)cc(OC)c1OC (configuration not stated) | inactive | inactive | inactive | ≥ 250 µg/mL | ≥ 250 µg/mL | 22.6 µg/mL (≈ 37.7 µM) | inactive | > 1000 µg/mL | inactive | inactive | inactive | inactive | inactive | inactive | inactive | > 1000 µg/mL | 21.7% | inactive | inactive | inactive | growth inhibition (GI) (HL-60(TB)): inactive; growth inhibition (GI) (Hs-578T): inactive; growth inhibition (GI) (NCI-H322M): inactive; growth inhibition (GI) (MDA-MB-231): inactive; growth inhibition (GI) (OVCAR-4): inactive; growth inhibition (GI) (CAKI-1): inactive; inhibition of growth at 15.62 µg/mL (Candida albicans): 8.02%; growth inhibition (GI) (NCI-H226): inactive; growth inhibition (GI) (MDA-MB-435): inactive
